Measurements collected from several papers.
Lines come from different studies, so protocols differ.
Target: Mitogen-activated protein kinase kinase kinase kinase 2 (MAP4K2, Homo sapiens, UniProt Q12851)
One construct used (Q12851 1-820): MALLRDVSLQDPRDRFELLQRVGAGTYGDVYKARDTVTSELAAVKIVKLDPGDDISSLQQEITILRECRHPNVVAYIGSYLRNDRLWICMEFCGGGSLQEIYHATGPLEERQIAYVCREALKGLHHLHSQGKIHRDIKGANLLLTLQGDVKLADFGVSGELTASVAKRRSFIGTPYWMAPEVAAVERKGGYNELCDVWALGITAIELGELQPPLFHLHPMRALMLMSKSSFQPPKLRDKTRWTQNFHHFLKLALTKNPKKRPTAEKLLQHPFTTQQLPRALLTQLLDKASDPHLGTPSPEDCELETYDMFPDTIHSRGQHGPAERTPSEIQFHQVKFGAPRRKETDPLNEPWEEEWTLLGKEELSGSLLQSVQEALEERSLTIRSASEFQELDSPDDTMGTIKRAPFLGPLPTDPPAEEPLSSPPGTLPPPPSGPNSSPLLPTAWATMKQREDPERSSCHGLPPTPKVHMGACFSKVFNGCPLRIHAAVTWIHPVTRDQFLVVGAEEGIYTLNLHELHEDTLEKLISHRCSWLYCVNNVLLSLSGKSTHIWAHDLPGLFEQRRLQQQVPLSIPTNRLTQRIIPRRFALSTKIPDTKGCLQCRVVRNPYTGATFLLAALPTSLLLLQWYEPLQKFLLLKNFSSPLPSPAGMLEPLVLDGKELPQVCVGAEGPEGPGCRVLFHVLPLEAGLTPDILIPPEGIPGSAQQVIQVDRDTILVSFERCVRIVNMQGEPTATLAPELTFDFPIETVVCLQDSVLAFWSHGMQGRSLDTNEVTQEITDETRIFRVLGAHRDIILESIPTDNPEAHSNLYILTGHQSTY

| SMILES | effect on | mode | method | concentration | endpoint | value |
| --- | --- | --- | --- | --- | --- | --- |
| Cc1cc(NC(=O)c2cccc(S(F)(F)(F)(F)F)c2)cc(-n2ccn3nc(-c4cccnc4)cc23)c1 | cell-free assay | – | competition with immobilised ligand | 1 µM | remaining binding | 100% |
| CN1CC(Oc2cnc(C#N)cc2-c2ccn3nc(NC(=O)C4CC4)cc3c2)C1 | enzyme activity | inhibitor | – | 1 µM | inhibition | 2% |
| Cc1ccc(Nc2nccc(N(C)c3ccc4c(C)n(C)nc4c3)n2)cc1S(N)(=O)=O | enzyme activity | inhibitor | – | 0.3 µM | inhibition | 16% |
| CC(=O)N1CCC(c2ccc(C(=O)NC(=N)N)cc2C(F)(F)F)CC1 | cell-free assay | – | competition with immobilised ligand | 1 µM | remaining binding | 100% |
| O=C1NC(=O)c2cc(Nc3ccc(F)cc3)c(Nc3ccc(F)cc3)cc21 | cell-free assay | – | – | 0.5 µM | remaining signal | 98.2% |
| Cc1sc(C(=O)NC2COC2)cc1-n1cc(NC(=O)Nc2c(F)cccc2Cl)cn1 | enzyme activity | inhibitor | – | 10 µM | remaining activity | 90.2% |
| O=C1NC(c2ccccn2)Sc2ccccc21 (centres unmarked) | cell-free assay | – | competition with immobilised ligand | 1 µM | remaining binding | 83% |
| FC(F)c1nc2ccccc2n1-c1nc(N2CCOCC2)nc(N2CCOCC2)n1 | enzyme activity | inhibitor | – | 10 µM | remaining activity | 104% |
| Cc1c(NC(=O)c2cc(C(N)=O)nc3cc(F)ccc23)c(C(F)(F)F)nn1Cc1ccc(C#N)cc1 | cell-free assay | – | competition with immobilised ligand | 1 µM | remaining binding | 88% |
| COc1cc(Nc2cnc(C#N)c(O[C@H](C)CN(C)C)n2)ncc1-c1cnn(C)c1 | enzyme activity | inhibitor | radiometric | 1 µM | remaining activity | 102% |
| COc1cc2ncnc(Nc3ccc(Oc4ccccc4)c(C)c3C)c2cc1OC | enzyme activity | inhibitor | – | 1 µM | inhibition | 0% |
| FC(F)(F)Oc1cccc(-c2cnc3ccc(-c4ccncc4)nn23)c1 | enzyme activity | inhibitor | radiometric | 5 µM | activity vs control | 33% |
| Nc1ncnc2occ(-c3ccc(NC(=O)Nc4cc(C(F)(F)F)ccc4F)cc3)c12 | cell-free assay | inhibitor | – | 20 µM | remaining signal | 0% |
| O=C(Nc1cccnn1)N1CCC(=Cc2cccc(Oc3ccc(C(F)(F)F)cn3)c2)CC1 | cell-free assay | – | competition with immobilised ligand | 1 µM | remaining binding | 100% |
| COc1cc(Nc2c(C#N)cnc3cc(OCCCN4CCN(C)CC4)c(OC)cc23)c(Cl)cc1Cl | cell-free assay | – | – | 0.5 µM | remaining signal | 3.16% |
| C[C@@H](c1cccc(C#N)c1)n1cc(Cl)cc(C(N)=O)c1=N | cell-free assay | – | competition with immobilised ligand | 1 µM | remaining binding | 90% |
| COc1cc(Cl)c(C(=O)N[C@@H](CN[C@H]2CC[C@@H](N)CC2)Cc2ccc(C#N)cc2)cc1-c1ccc(CN[C@H](C)c2ccc(C)cc2)o1 | enzyme activity | inhibitor | – | 1 µM | remaining activity | 94% |
| CC(C)(O)[C@H]1CC[C@H](Nc2ccc3ncc(-c4cccc(C(F)(F)F)c4)n3n2)CC1 | enzyme activity | inhibitor | – | 1 µM | remaining activity | 94.6% |
| Oc1cccc(-c2nc(N3CCOCC3)c3oc4ncccc4c3n2)c1 | enzyme activity | inhibitor | – | 10 µM | remaining activity | 91% |
| CC(C)(C)c1nc2c(s1)c1nc(N)ncc1c1ccc(NS(=O)(=O)c3c(F)cccc3F)c(F)c12 | enzyme activity | inhibitor | radiometric | 1 µM | remaining activity | 114% |
| CN1CCN(C(=O)c2ccc3cc(CCNc4ccnc5ccc(C#N)cc45)ccc3c2)CC1 | binding | – | competition with immobilised ligand | 2 µM | inhibition | > 35% |
| Cc1nc(N2CC[C@@H](O)C2)ncc1-c1cc(C(F)(F)F)cc2[nH]ncc12 | binding | – | competition with immobilised ligand | 1 µM | remaining binding | 76% |
| CNC(=O)c1cc(Oc2ccc(NC(=O)Nc3ccc(Cl)c(C(F)(F)F)c3)cc2)ccn1 | enzyme activity | inhibitor | – | 10 µM | inhibition | 46% |
| O=C1Nc2ccc(Cl)cc2C1=Cc1cc(Cl)c(O)c(Cl)c1 | cell-free assay | – | – | 0.5 µM | remaining signal | 62.6% |
| CCN(CC)CCNC(=O)c1c(C)[nH]c(/C=C2\C(=O)Nc3ccc(F)cc32)c1C | enzyme activity | inhibitor | – | 10 µM | inhibition | 92% |
| CCN(CC)c1ccc(C2=NNC(=O)CC2C)cc1[N+](=O)[O-] (centres unmarked) | enzyme activity | inhibitor | – | 10 µM | remaining activity | 97% |
